Assay results gathered from unrelated publications.
Lines come from different studies, so protocols differ.
rep main protease: Replicase polyprotein 1ab, main protease (rep, Porcine epidemic diarrhea virus, UniProt P0C6Y4)
IPMK: Inositol polyphosphate multikinase (IPMK, Homo sapiens, UniProt Q8NFU5)
PTGS1: Prostaglandin G/H synthase 1 (PTGS1, Ovis aries, UniProt P05979)

SMILES	target	effect on	action	method	IC50 [µM]
COc1ccc(C(=O)NCc2cc(Br)c(OC)c(OC)c2)cc1	rep main protease	enzyme activity	inhibitor	FRET	5.19
COc1cccc(CNc2nc(NC3CCN(C(=O)c4ccccc4)CC3)c3nc[nH]c3n2)c1	IPMK	enzyme activity	inhibitor	–	9
CC#CC(=O)N[C@H]1CCCN(c2c(F)cc(C(N)=O)c3[nH]c(C)c(C)c23)C1	Dual specificity mitogen-activated protein kinase kinase 2 (MAP2K2, Homo sapiens, UniProt P36507)	enzyme activity	inhibitor	–	> 5
CN1CCC(CNc2ccc3ncc(-c4cccc(OC(F)(F)F)c4)n3n2)CC1	D(1A) dopamine receptor (DRD1, Homo sapiens, UniProt P21728)	cAMP	antagonist	–	6.66
O=C(Nc1ccc(-c2ccccc2)cc1)c1cnn(-c2ccc([N+](=O)[O-])cc2)c1C(F)(F)F	PTGS1	enzyme activity	inhibitor	–	5.91
Nc1nc2c(s1)C(c1ccccc1Cl)CC(=O)N2 (stereo not shown)	Aldehyde dehydrogenase, dimeric NADP-preferring (ALDH3A1, Homo sapiens, UniProt P30838)	enzyme activity	inhibitor	fluorescence	< 10
O=C(NCc1cc(O)c(O)c(Br)c1)c1ccco1	rep main protease	enzyme activity	inhibitor	FRET	12.2
CC(=NNC(=O)c1cc(-c2ccccc2)n(-c2ccc(S(N)(=O)=O)cc2)n1)c1ccc(Br)cc1	PTGS1	enzyme activity	inhibitor	–	3.14
CN(C)c1ccc(C(=O)NCc2cc(O)c(O)c(Br)c2)cc1	rep main protease	enzyme activity	inhibitor	FRET	7.61
NC(N)=S	Urease (Canavalia ensiformis, UniProt P07374)	enzyme activity	inhibitor	–	23.8
O=C(COC(=O)c1ccccc1Nc1cccc(C(F)(F)F)c1)Nc1ccc(F)cc1	PTGS1	enzyme activity	inhibitor	–	151
CC(=O)Oc1cccc(C(=O)NCc2cc(O)c(O)c(Br)c2)c1C	rep main protease	enzyme activity	inhibitor	FRET	7.35
COc1ccc(N2CCN(Cc3cn4c(-c5ccc(Br)cc5)nnc4s3)CC2)cc1	Aifm2 (Mus musculus, UniProt Q8BUE4, L360F)	enzyme activity	inhibitor	absorbance	~0.518
NS(=O)(=O)c1ccc(-n2nc(-c3nnc(CCl)o3)cc2-c2ccccc2)cc1	PTGS1	enzyme activity	inhibitor	–	6.72
COCCNc1nc(NCc2cccc(C(=O)Oc3ccc(OC)cc3)c2)nc2[nH]cnc12	IPMK	enzyme activity	inhibitor	–	14
CCC(C(=O)NCc1cc(O)c(O)c(Br)c1)c1ccccc1 (stereo not shown)	rep main protease	enzyme activity	inhibitor	FRET	7.53
O=C1NC(=O)c2c1c(-c1ccccc1Cl)cc1[nH]c3ccc(O)cc3c21	Serine/threonine-protein kinase WNK3 (WNK3, Homo sapiens, UniProt Q9BYP7)	enzyme activity	inhibitor	–	1.49
Cc1ccc(S(=O)(=O)NNc2ccc([N+](=O)[O-])cc2[N+](=O)[O-])cc1	PTGS1	enzyme activity	inhibitor	–	194
COc1cc(C=NNC(=O)c2cc(-c3ccccc3)n(-c3ccc(S(N)(=O)=O)cc3)n2)cc(OC)c1OC	PTGS1	enzyme activity	inhibitor	–	7.21
